According to ChEMBL document CHEMBL1147518, “Hydroxytriamides as potent gamma-secretase inhibitors” (Bioorg Med Chem Lett, 2004):

Assays:
Gamma-secretase [1] = experiment: Inhibition of gamma-secretase activity in H4 human neuroglioma cells by measuring amyloid beta production; type: cell-based
Method in brief: (§1)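 H4 human neuroglioma cells expressing HPLAP-βAPP164SFAD, grown in high-glucose DMEM with 10% FBS, pen-strep, 2 mM glutamine and geneticin, plated in 96 wells; after attachment, medium swapped for Ultraculture containing compound (1% DMSO final), overnight incubation. Aβ1-40 in conditioned medium measured by sandwich ELISA (C-terminal Aβ40-specific capture, HRP N-terminal detection, TMB/phosphoric acid). Means of two experiments, 16 data points each.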

Gamma-secretase [2] = experiment: Inhibition of gamma-secretase activity in H4 human neuroglioma cells by measuring amyloid beta production; Inactive; type: cell-based; method in brief: as §1

SMILES | IC50 (Gamma-secretase [1]) | IC50 (Gamma-secretase [2])
CC(C)C[C@H](NC(=O)Cc1ccccc1)C(=O)N[C@@H](CC1CCCCC1)C(=O)N(C)Cc1ccccc1 | 39 nM | 
COC(=O)[C@H](CC1CCCCC1)NC(=O)[C@H](CC(C)C)NC(=O)Cc1ccccc1 | 800 nM | 
CCCCN(C)C(=O)[C@H](CC1CCCCC1)NC(=O)[C@H](CC(C)C)NC(=O)Cc1cc(C(F)(F)F)cc(C(F)(F)F)c1 | 408 nM | 
CC(C)C[C@H](NC(=O)Cc1ccccc1)C(=O)N[C@@H](CC1CCCCC1)C(=O)N(C)CC(C)C | 13 nM | 
CCCCN(C)C(=O)[C@H](CC1CCCCC1)NC(=O)[C@H](CC(C)C)NC(=O)Cc1ccc(N)cc1 | 1100 nM | 
CCCCN(C)C(=O)[C@H](CC1CCCCC1)NC[C@H](CC(C)C)NC(=O)[C@@H](O)c1ccccc1 | > 2500 nM | 
CCCCN(C)C(=O)[C@H](CC1CCCCC1)NC(=O)[C@H](CC(C)C)NC(=O)Cc1cccc(OC)c1 | 480 nM | 
CCCCN(C)C(=O)[C@H](CC1CCCCC1)NC(=O)[C@H](CC(C)C)NC(=O)Cc1ccccc1 | 17 nM | 
CCCCN(C)C(=O)[C@H](CC(=O)O)NC(=O)[C@H](CC(C)C)NC(=O)Cc1cc(F)cc(F)c1 |  | > 2500 nM
CC(C)CCC(=O)[C@H](CC1CCCCC1)NC(=O)[C@H](CC(C)C)NC(=O)Cc1ccccc1 | 300 nM | 
CCCCN(C)C(=O)[C@H](CC1CCCCC1)NC(=O)[C@@H]1CCCCN1C(=O)[C@@H](O)c1ccccc1 | > 2500 nM | 
CCCCN(C)C(=O)[C@H](CC1CCCCC1)NC(=O)CNC(=O)Cc1cc(F)cc(F)c1 | 300 nM | 
CCCCN(C)C(=O)[C@H](CC1CCCCC1)NC(=O)[C@H](CC(C)C)NC(=O)Cc1ccccc1F | 280 nM | 
CC(C)C[C@H](NC(=O)Cc1ccccc1)C(=O)N[C@@H](CC1CCCCC1)C(=O)N(C)C | 102 nM | 
CCCCN(C)C(=O)[C@H](CC1CCCCC1)NC(=O)[C@H](CC(C)C)NC(=O)[C@](C)(OC)c1ccccc1 | > 2500 nM | 
CCCCN(C)C(=O)[C@@H](CC1CCCCC1)NC(=O)[C@H](CC(C)C)NC(=O)Cc1ccccc1 | 1000 nM | 
CON(C)C(=O)[C@H](CC1CCCCC1)NC(=O)[C@H](CC(C)C)NC(=O)Cc1ccccc1 | 130 nM | 
CCOC(=O)[C@H](CC1CCCCC1)NC(=O)[C@H](CC(C)C)NC(=O)Cc1ccccc1 | 900 nM | 
CCCCN(C)C(=O)[C@H](CC1CCCCC1)NC(=O)[C@H](CC(C)C)NC(=O)Cc1cccc(N)c1 | > 2500 nM | 
CCCCN(C)C(=O)[C@H](CC1CCCCC1)NC(=O)[C@H](CC(C)C)NC(=O)C(O)(O)c1ccccc1 | 1 nM | 
CCCCN(C)C(=O)[C@H](CC1CCCCC1)NC(=O)[C@@H]1CCCN1C(=O)Cc1cc(F)cc(F)c1 |  | > 2500 nM
CCCCN(C)C(=O)[C@H](CC1CCCCC1)NC(=O)[C@H](C)NC(=O)Cc1cc(F)cc(F)c1 | 32 nM | 
CCCCN(C)C(=O)[C@H](CC1CCCCC1)NC(=O)[C@H](CC(C)C)NC(=O)CCc1ccccc1 | 160 nM | 

SMILES | IC50 (Gamma-secretase [1]) | IC50 (Gamma-secretase [2])
CCCCN(C)C(=O)[C@H](CC1CCCCC1)NC(=O)[C@H](CC(C)C)NC(=O)c1ccccc1 | 3200 nM | 
CCCCN(C)C(=O)[C@H](CC1CCCCC1)NC(=O)[C@H](CC(C)C)NC(=O)Cc1cccc(C)c1 | 454 nM | 
CCCCN(C)C(=O)[C@H](CC1CCCCC1)NC(=O)[C@H](Cc1ccccc1)NC(=O)Cc1cc(F)cc(F)c1 | 2400 nM | 
CCCCN(C)C(=O)[C@H](CC1CCCCC1)NC(=O)[C@H](CC(C)C)NC(=O)[C@@](C)(OC)c1ccccc1 | > 2500 nM | 
CCCCN(C)C(=O)[C@H](CC1CCCCC1)NC(=O)[C@H](CC(C)C)NC(=O)[C@H](O)c1ccccc1 | 240 nM | 
CCCCN(CC)C(=O)[C@H](CC1CCCCC1)NC(=O)[C@H](CC(C)C)NC(=O)Cc1ccccc1 | 55 nM | 
CCCCN(C)C(=O)[C@H](CC1CCCCC1)NC(=O)[C@H](CC(C)C)NC(=O)/C=C/c1ccccc1 | > 2600 nM | 
CC(C)CNC(=O)[C@H](CC1CCCCC1)NC(=O)[C@H](CC(C)C)NC(=O)Cc1ccccc1 | 150 nM | 
CCCCN(C)C(=O)[C@H](CC1CCCCC1)NC(=O)[C@H](CC(C)C)NC(=O)Cc1ccc(F)cc1 | 36 nM | 
CCCCN(C)C[C@H](CC1CCCCC1)NC(=O)[C@H](CC(C)C)NC(=O)Cc1ccccc1 | 1700 nM | 
CCCCN(C)C(=O)[C@H](CC1CCCCC1)NC(=O)[C@H](CC(C)C)NC(=O)Cc1cc(OC)cc(OC)c1 | 800 nM | 
CC(C)C[C@H](NC(=O)Cc1ccc2ccccc2c1)C(=O)N[C@@H](CC1CCCCC1)[C@H](O)Cc1ccccc1C(=O)NC(C)(C)C | 4.7 nM | 
CCCCN(C)C(=O)[C@H](CC1CCCCC1)NC(=O)[C@@H](CC(C)C)NC(=O)Cc1cc(F)cc(F)c1 |  | > 2500 nM
CC(C)C[C@H](NC(=O)Cc1ccccc1)C(=O)N[C@@H](CC1CCCCC1)C(=O)N1CCCCC1 | 50 nM | 
CCCCN(C)C(=O)[C@H](CC1CCCCC1)NC(=O)[C@H](CC(C)C)NC(=O)Cc1cccc(Cl)c1 | 52 nM | 
CC(C)CC[C@@H](O)[C@H](CC1CCCCC1)NC(=O)[C@H](CC(C)C)NC(=O)Cc1ccccc1 | 1200 nM | 
CCCCN(C)C(=O)[C@H](CC1CCCCC1)NC(=O)[C@H](CC(C)C)NC(=O)[C@H](OC)c1ccccc1 | > 2500 nM | 
CCCCN(C)C(=O)[C@H](CC1CCCCC1)NC(=O)[C@H](CC(C)C)NC(=O)[C@@H](OC)c1ccccc1 | 2000 nM | 
CCCCN(C)C(=O)[C@@H]1Cc2ccccc2CN1C(=O)[C@H](CC(C)C)NC(=O)[C@@H](O)c1ccccc1 | 66 nM | 
CCCCN(C)C(=O)[C@H](CC1CCCCC1)NC(=O)[C@H](CC(C)C)NC(=O)[C@](C)(O)c1ccccc1 | > 2500 nM | 
CCCCN(C)C(=O)[C@H](CCCCN)NC(=O)[C@H](CC(C)C)NC(=O)Cc1cc(F)cc(F)c1 |  | > 2500 nM
CCCCNC(=O)[C@H](CC1CCCCC1)NC(=O)[C@H](CC(C)C)NC(=O)Cc1ccccc1 | 240 nM | 
CCCCN(C)C(=O)[C@H](CC1CCCCC1)NC(=O)[C@H](CC(C)C)NC(=O)Cc1cccc(F)c1 | 20 nM | 
